Reference: ChEMBL document CHEMBL1123985, “Oral absorption of cephalosporin antibiotics. 1. Synthesis, biological properties, and oral bioavailability of 7-(arylacetamido)-3-chloro cephalosporins in animals” (J Med Chem, 1988)
≈ marks a conversion by molar mass, not a printed value.

Tests used:
[1] = Minimum inhibitory concentration against N9 strain of Shigella sonnei; format: functional
[2] = test system: Staphylococcus aureus; test: Minimum inhibitory concentration against S13E strain of Staphylococcus aureus; format: functional
[3] = Minimum inhibitory concentration against sens CL strain of Haemophilus influenzae; format: functional
[4] = test system: Klebsiella aerogenes; test: Minimum inhibitory concentration against EB17 strain of Enterobacter aerogenes; format: functional
[5] = test system: Escherichia coli; test: Minimum inhibitory concentration against EC14 strain Escherichia coli; format: functional
[6] = test system: Staphylococcus epidermidis; test: Minimum inhibitory concentration against Epil strain of Staphylococcus epidermidis; format: functional
[7] = Oral bioavailability in mouse; format: ADME, organism-based; conditions: in vivo
Outline: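 Male Cox mice given water and liquid diet overnight; 20 mg/kg in saline (2 mg/mL) sc or orally; urine from collection cages plus bladder contents over 2 h; activity by agar well assay with Bacillus subtilis ATCC 6633. Bioavailability from percent dose excreted in urine after oral vs parenteral dosing.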

[8] = test system: Streptococcus pyogenes; test: Minimum inhibitory concentration against Streptococcus pyogenes C203; format: functional
[9] = test system: Staphylococcus aureus; test: Minimum inhibitory concentration against V41 strain of Staphylococcus aureus; format: functional
[10] = test system: Salmonella; test: Minimum inhibitory concentration against X514 strain of Salmonella; format: functional
[11] = test system: Staphylococcus epidermidis; test: Minimum inhibitory concentration against 222 strain of Staphylococcus epidermidis; format: functional
[12] = test system: Streptococcus pneumoniae; test: Minimum inhibitory concentration against Park strain of Streptococcus pneumoniae
[13] = test system: Staphylococcus aureus; test: Minimum inhibitory concentration against X1.1 strain of Staphylococcus aureus; format: functional
[14] = test system: Klebsiella pneumoniae; test: Minimum inhibitory concentration against X68 strain of Klebsiella pneumoniae; format: functional
[15] = Minimum inhibitory concentration against res 76 strain of Haemophilus influenzae; format: functional
[16] = test system: Streptococcus pyogenes; test: Minimum inhibitory concentration against C203 strain of Streptococcus pyogenes
[17] = test system: Streptococcus pneumoniae; test: Minimum inhibitory concentration against park strain of Streptococcus pneumoniae
[18] = test system: Staphylococcus aureus; test: Minimum inhibitory concentration against 3055 strain of Staphylococcus aureus
[19] = test system: Streptococcus pyogenes; test: Minimum inhibitory concentration against C203 strain of Streptococcus pyogenes; remark: listed apart in the source
[20] = Area under plasma concentration vs time curve observed in Rhesus monkeys after, iv administration of single 30 mg/kg dose; format: ADME, organism-based, Macaca mulatta; parameters: dose 30 mg/kg, route intravenous; conditions: rhesus monkey
Outline: (§1)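 Rhesus monkeys, adult males, six animals per compound, each given drug orally and iv; fasted overnight. Single 30 mg/kg solution doses, by nasogastric tube (in water) or saphenous vein (in isotonic lactated Ringer). Plasma sampled at intervals, frozen at -70 °C, antibacterial activity by microbiological assay. AUC in μg min/mL; oral bioavailability from oral vs iv AUC.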

[21] = test system: Canis familiaris; test: Area under plasma concentration vs time curve observed in female mongrel dogs after, iv administration of single 15 mg/kg dose; format: ADME, organism-based, Canis lupus familiaris; parameters: dose 15 mg/kg, route intravenous; conditions: dog, in vivo
Outline: (§2)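 Six female mongrel dogs (14-23 kg) fasted overnight, bladder catheterized; single 15 mg/kg solution doses by stomach tube (in water, total 500 mL) or cephalic vein (saline or pH 6.0 NaCl/phosphate/acetate buffer). Plasma sampled at intervals; activity by disk-plate agar diffusion against E. coli MB 3804, standards in dog serum or buffer. AUC μg min/mL, mean ± SEM; BA from iv vs po AUC and urinary recovery.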

[22] = Oral bioavailability in Rhesus monkey; format: ADME, organism-based, Macaca mulatta; conditions: in vivo; outline: as §1
[23] = Oral bioavailability in dog (female mongrel); format: ADME, organism-based, Canis lupus familiaris; conditions: in vivo; outline: as §2
[24] = Dose in urine (24-h urine excretion) in female mongrel dogs after oral administration of single 15 mg/kg dose; format: ADME, organism-based, Canis lupus familiaris; parameters: dose 15 mg/kg, route oral; conditions: dog
Outline: (§3)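 Female mongrel dogs (n=6), bladder catheter; urine collected at intervals after single 15 mg/kg iv or oral solution dose, frozen; antibiotic activity by disk-plate agar diffusion against E. coli MB 3804 with standards in pH 6.0 buffer; percent of dose recovered in urine.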

[25] = Dose in urine (24-h urine excretion) in female mongrel dogs after iv administration of single 15 mg/kg dose; format: ADME, organism-based, Canis lupus familiaris; parameters: dose 15 mg/kg, route intravenous; conditions: dog; outline: as §3
[26] = Area under plasma concentration vs time curve observed in Rhesus monkeys after oral administration of single 30 mg/kg dose; format: ADME, organism-based, Macaca mulatta; parameters: dose 30 mg/kg, route oral; conditions: rhesus monkey; outline: as §1
[27] = test system: Canis familiaris; test: Area under plasma concentration vs time curve observed in female mongrel dogs after, oral administration of single 15 mg/kg dose; format: ADME, organism-based, Canis lupus familiaris; parameters: dose 15 mg/kg, route oral; conditions: dog, in vivo; outline: as §2

Row | SMILES | MIC [1] | MIC [2] | MIC [3] | MIC [4] | MIC [5] | MIC [6] | bioavailability [7] | MIC [8] | MIC [9] | MIC [10] | MIC [11] | MIC [12] | MIC [13] | MIC [14] | MIC [15] | MIC [16] | MIC [17] | MIC [18] | other results
1 | O=C(COc1ccc(O)cc1)N[C@@H]1C(=O)N2C(C(=O)O)=C(Cl)CS[C@H]12 | 64 µg/mL (≈ 166 µM) | 128 µg/mL (≈ 333 µM) | 2 µg/mL (≈ 5.2 µM) | > 128 µg/mL | 64 µg/mL (≈ 166 µM) | 16 µg/mL (≈ 41.6 µM) | 21% | 0.06 µg/mL (≈ 0.156 µM) | 128 µg/mL (≈ 333 µM) | 64 µg/mL (≈ 166 µM) | 1 µg/mL (≈ 2.6 µM) | 0.125 µg/mL (≈ 0.325 µM) | 0.5 µg/mL (≈ 1.3 µM) | > 128 µg/mL | 1 µg/mL (≈ 2.6 µM) | – | – | – | –
2 | O=C(COc1ccccc1)N[C@@H]1C(=O)N2C(C(=O)O)=CCS[C@H]12 | > 128 µg/mL | 16 µg/mL (≈ 47.9 µM) | 32 µg/mL (≈ 95.7 µM) | > 128 µg/mL | 32 µg/mL (≈ 95.7 µM) | 2 µg/mL (≈ 5.98 µM) | 22% | 0.5 µg/mL (≈ 1.5 µM) | 16 µg/mL (≈ 47.9 µM) | > 128 µg/mL | 0.5 µg/mL (≈ 1.5 µM) | 1 µg/mL (≈ 2.99 µM) | 0.5 µg/mL (≈ 1.5 µM) | > 128 µg/mL | 8 µg/mL (≈ 23.9 µM) | 0.25 µg/mL (≈ 0.748 µM) | 0.25 µg/mL (≈ 0.748 µM) | 0.5 µg/mL (≈ 1.5 µM) | –
3 | Cc1nc(CC(=O)N[C@@H]2C(=O)N3C(C(=O)O)=C(Cl)CS[C@H]23)cs1 | 64 µg/mL (≈ 171 µM) | – | – | > 128 µg/mL | – | – | 66% | – | – | 4 µg/mL (≈ 10.7 µM) | – | 1 µg/mL (≈ 2.67 µM) | – | – | – | – | – | – | –
4 | CC1=C(C(=O)O)N2C(=O)[C@@H](NC(=O)[C@H](N)c3ccccc3)[C@H]2SC1 [CEPHALEXIN ANHYDROUS] | – | – | – | – | – | – | – | – | – | – | – | – | – | – | – | – | 4 µg/mL (≈ 11.5 µM) | 1 µg/mL (≈ 2.88 µM) | MIC [19]: 0.5 µg/mL (≈ 1.44 µM)
5 | O=C(Cc1ccsc1)N[C@@H]1C(=O)N2C(C(=O)O)=C(Cl)CS[C@H]12 | 32 µg/mL (≈ 89.2 µM) | 16 µg/mL (≈ 44.6 µM) | 1 µg/mL (≈ 2.79 µM) | > 128 µg/mL | 8 µg/mL (≈ 22.3 µM) | 4 µg/mL (≈ 11.1 µM) | 47% | 0.125 µg/mL (≈ 0.348 µM) | 8 µg/mL (≈ 22.3 µM) | 1 µg/mL (≈ 2.79 µM) | 1 µg/mL (≈ 2.79 µM) | 0.125 µg/mL (≈ 0.348 µM) | 0.5 µg/mL (≈ 1.39 µM) | 2 µg/mL (≈ 5.57 µM) | 1 µg/mL (≈ 2.79 µM) | – | – | – | –
6 | O=C(Cc1ccccc1)N[C@@H]1C(=O)N2C(C(=O)O)=C(Cl)CS[C@H]12 | 64 µg/mL (≈ 181 µM) | 32 µg/mL (≈ 90.7 µM) | 1 µg/mL (≈ 2.83 µM) | > 128 µg/mL | 8 µg/mL (≈ 22.7 µM) | 2 µg/mL (≈ 5.67 µM) | 37% | 0.125 µg/mL (≈ 0.354 µM) | 16 µg/mL (≈ 45.4 µM) | 4 µg/mL (≈ 11.3 µM) | 1 µg/mL (≈ 2.83 µM) | 0.125 µg/mL (≈ 0.354 µM) | 0.5 µg/mL (≈ 1.42 µM) | 4 µg/mL (≈ 11.3 µM) | 1 µg/mL (≈ 2.83 µM) | 0.125 µg/mL (≈ 0.354 µM) | 0.25 µg/mL (≈ 0.709 µM) | 0.5 µg/mL (≈ 1.42 µM) | AUC [20]: 58300 ng·h/mL; AUC [21]: 97300 ng·h/mL; bioavailability [22]: 15.1%; bioavailability [23]: 17%; dose excreted [24]: 15%; dose excreted [25]: 67%; AUC [26]: 8830 ng·h/mL; AUC [27]: 16200 ng·h/mL
7 | C=CC1=C(C(=O)O)N2C(=O)[C@@H](NC(=O)COc3ccccc3)[C@H]2SC1 | > 128 µg/mL | 16 µg/mL (≈ 44.4 µM) | 4 µg/mL (≈ 11.1 µM) | > 128 µg/mL | > 128 µg/mL | 8 µg/mL (≈ 22.2 µM) | 36% | 0.125 µg/mL (≈ 0.347 µM) | 16 µg/mL (≈ 44.4 µM) | > 128 µg/mL | 0.5 µg/mL (≈ 1.39 µM) | 0.125 µg/mL (≈ 0.347 µM) | 0.25 µg/mL (≈ 0.694 µM) | > 128 µg/mL | 1 µg/mL (≈ 2.77 µM) | 0.125 µg/mL (≈ 0.347 µM) | 0.25 µg/mL (≈ 0.694 µM) | 0.25 µg/mL (≈ 0.694 µM) | –
8 | C=CC1=C(C(=O)O)N2C(=O)[C@@H](NC(=O)Cc3csc(N)n3)[C@H]2SC1 | – | 16 µg/mL (≈ 43.7 µM) | 4 µg/mL (≈ 10.9 µM) | 128 µg/mL (≈ 349 µM) | 4 µg/mL (≈ 10.9 µM) | 8 µg/mL (≈ 21.8 µM) | 25% | 0.125 µg/mL (≈ 0.341 µM) | 8 µg/mL (≈ 21.8 µM) | 2 µg/mL (≈ 5.46 µM) | 1 µg/mL (≈ 2.73 µM) | 0.5 µg/mL (≈ 1.36 µM) | 1 µg/mL (≈ 2.73 µM) | 2 µg/mL (≈ 5.46 µM) | 2 µg/mL (≈ 5.46 µM) | – | – | – | –
